Reference: ChEMBL document CHEMBL4145561, “Tiacumicin Congeners with Improved Antibacterial Activity from a Halogenase-Inactivated Mutant” (2018)
Values after ≈ are worked out from the molar mass of the structure shown.

Columns and labels:
Format in all cases: functional
Micrococcus luteus = assay: Antimicrobial activity against Micrococcus luteus SCSIO ML01 by broth microdilution method
How it was run: (§1)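 Mueller Hinton broth microdilution; MIC read as the minimal inhibitory concentration. Run against a panel of indicator strains that included MRSA, S. aureus ATCC 29213, B. thuringiensis SCSIO BT01, M. luteus SCSIO ML 01 and E. faecalis ATCC 29212.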

Staphylococcus aureus [1] = assay: Antimicrobial activity against methicillin-resistant Staphylococcus aureus isolate shhs-A1 by broth microdilution method
How it was run: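 Minimal inhibitory concentration determined by broth microdilution in Mueller Hinton broth against methicillin-resistant S. aureus shhs-A1, one strain of an indicator panel that also included S. aureus ATCC 29213, B. thuringiensis SCSIO BT01, M. luteus SCSIO ML 01 and E. faecalis ATCC 29212.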

Enterococcus faecalis = assay: Antimicrobial activity against Enterococcus faecalis ATCC 29212 by broth microdilution method; how it was run: as §1
Staphylococcus aureus [2] = assay: Antimicrobial activity against Staphylococcus aureus ATCC 29213 by broth microdilution method; how it was run: as §1
Bacillus thuringiensis = assay: Antimicrobial activity against Bacillus thuringiensis SCSIO BT01 by broth microdilution method; how it was run: as §1

| SMILES | MIC (Micrococcus luteus) | MIC (Staphylococcus aureus [1]) | MIC (Enterococcus faecalis) | MIC (Staphylococcus aureus [2]) | MIC (Bacillus thuringiensis) |
| --- | --- | --- | --- | --- | --- |
| CCc1cc(O)cc(O)c1C(=O)O[C@H]1[C@H](O)[C@H](O)[C@H](OC/C2=C\C=C\C[C@H](O)/C(C)=C/[C@H](CC)[C@@H](O[C@@H]3OC(C)(C)[C@@H](OC(=O)C(C)C)[C@H](O)[C@@H]3O)/C(C)=C/C(C)=C/C[C@@H](CC)OC2=O)O[C@@H]1C | > 128 µg/mL | > 128 µg/mL | > 128 µg/mL | > 128 µg/mL | 16 µg/mL (≈ 16.7 µM) |
| CC[C@H]1/C=C(\C)[C@@H](O)C/C=C/C=C(\CO[C@@H]2O[C@H](C)[C@@H](O)[C@H](O)[C@@H]2OC)C(=O)O[C@H]([C@@H](C)O)C/C=C(C)/C=C(\C)[C@@H]1O[C@@H]1OC(C)(C)[C@@H](OC(=O)C(C)C)[C@H](O)[C@@H]1O | > 128 µg/mL | > 128 µg/mL | > 128 µg/mL | > 128 µg/mL | > 128 µg/mL |
| CCc1cc(O)cc(O)c1C(=O)O[C@H]1[C@H](O)[C@H](OC)[C@H](OC/C2=C\C=C\C[C@H](O)/C(C)=C/[C@H](CC)[C@@H](O[C@@H]3OC(C)(C)[C@@H](OC(=O)C(C)C)[C@H](O)[C@@H]3O)/C(C)=C/C(C)=C/C[C@@H](C(C)=O)OC2=O)O[C@@H]1C | > 128 µg/mL | > 128 µg/mL | > 128 µg/mL | > 128 µg/mL | 8 µg/mL (≈ 8.1 µM) |
| CCc1cc(O)cc(O)c1C(=O)O[C@H]1[C@H](O)[C@H](OC)[C@H](OC/C2=C\C=C\C[C@H](O)/C(C)=C/[C@H](CC)[C@@H](O[C@@H]3OC(C)(C)[C@@H](OC(C)=O)[C@H](O)[C@@H]3O)/C(C)=C/C(C)=C/C[C@@H]([C@@H](C)O)OC2=O)O[C@@H]1C | 64 µg/mL (≈ 66.6 µM) | > 128 µg/mL | > 128 µg/mL | 128 µg/mL (≈ 133 µM) | 8 µg/mL (≈ 8.32 µM) |
| CCCc1cc(O)cc(O)c1C(=O)O[C@H]1[C@H](O)[C@H](OC)[C@H](OC/C2=C\C=C\C[C@H](O)/C(C)=C/[C@H](CC)[C@@H](O[C@@H]3OC(C)(C)[C@@H](OC(=O)C(C)C)[C@H](O)[C@@H]3O)/C(C)=C/C(C)=C/C[C@@H]([C@@H](C)O)OC2=O)O[C@@H]1C | 1 µg/mL (≈ 0.997 µM) | 2 µg/mL (≈ 1.99 µM) | 4 µg/mL (≈ 3.99 µM) | 2 µg/mL (≈ 1.99 µM) | 0.5 µg/mL (≈ 0.498 µM) |
| CCc1cc(O)cc(O)c1C(=O)O[C@H]1[C@H](O)[C@H](OC)[C@H](OC/C2=C\C=C\C[C@H](O)/C(C)=C/[C@H](CC)[C@@H](O[C@@H]3OC(C)(C)[C@@H](OC(=O)C(C)C)[C@H](O)[C@@H]3O)/C(C)=C/C(C)=C/C[C@@H]([C@@H](C)O)OC2=O)O[C@@H]1C | 2 µg/mL (≈ 2.02 µM) | 2 µg/mL (≈ 2.02 µM) | 16 µg/mL (≈ 16.2 µM) | 2 µg/mL (≈ 2.02 µM) | 1 µg/mL (≈ 1.01 µM) |
| CC[C@@H]1C/C=C(C)/C=C(\C)[C@H](O[C@@H]2OC(C)(C)[C@@H](O)[C@H](O)[C@@H]2O)[C@@H](CC)/C=C(\C)[C@@H](O)C/C=C/C=C(\CO[C@@H]2O[C@H](CO)[C@@H](O)[C@H](O)[C@@H]2O)C(=O)O1 | > 128 µg/mL | > 128 µg/mL | > 128 µg/mL | > 128 µg/mL | > 128 µg/mL |
| CCc1cc(O)cc(O)c1C(=O)O[C@H]1[C@H](O)[C@H](OC)[C@H](OC/C2=C\C=C\C[C@H](O)/C(C)=C/[C@H](CC)[C@@H](O[C@@H]3OC(C)(C)[C@@H](OC(=O)C(C)C)[C@H](O)[C@@H]3O)/C(C)=C/C(C)=C/C[C@@H](CC)OC2=O)O[C@@H]1C | > 128 µg/mL | > 128 µg/mL | > 128 µg/mL | > 128 µg/mL | 4 µg/mL (≈ 4.11 µM) |
| CC[C@H]1/C=C(\C)[C@@H](O)C/C=C/C=C(\CO[C@@H]2O[C@H](C)[C@@H](OC(=O)c3c(C)cc(O)cc3O)[C@H](O)[C@@H]2OC)C(=O)O[C@H]([C@@H](C)O)C/C=C(C)/C=C(\C)[C@@H]1O[C@@H]1OC(C)(C)[C@@H](OC(=O)C(C)C)[C@H](O)[C@@H]1O | 16 µg/mL (≈ 16.4 µM) | 16 µg/mL (≈ 16.4 µM) | 64 µg/mL (≈ 65.6 µM) | 16 µg/mL (≈ 16.4 µM) | 8 µg/mL (≈ 8.2 µM) |
| CCC(=O)O[C@H]1[C@H](O)[C@H](O)[C@H](O[C@H]2/C(C)=C/C(C)=C/C[C@@H]([C@@H](C)O)OC(=O)/C(CO[C@@H]3O[C@H](C)[C@@H](OC(=O)c4c(O)cc(O)cc4CC)[C@H](O)[C@@H]3OC)=C/C=C/C[C@H](O)/C(C)=C/[C@@H]2CC)OC1(C)C | 16 µg/mL (≈ 16.4 µM) | 8 µg/mL (≈ 8.2 µM) | 32 µg/mL (≈ 32.8 µM) | 8 µg/mL (≈ 8.2 µM) | 2 µg/mL (≈ 2.05 µM) |
| CCc1cc(O)cc(O)c1C(=O)O[C@H]1[C@H](O)[C@H](OC)[C@H](OC/C2=C\C=C\C[C@H](O)/C(C)=C/[C@H](CC)[C@@H](O[C@@H]3OC(C)(C)[C@@H](O)[C@H](O)[C@@H]3O)/C(C)=C/C(C)=C/C[C@@H](CC)OC2=O)O[C@@H]1C | 8 µg/mL (≈ 8.86 µM) | > 128 µg/mL | > 128 µg/mL | > 128 µg/mL | 16 µg/mL (≈ 17.7 µM) |
| CCc1c(Cl)c(O)c(Cl)c(O)c1C(=O)O[C@H]1[C@H](O)[C@H](OC)[C@H](OC/C2=C\C=C\C[C@H](O)/C(C)=C/[C@H](CC)[C@@H](O[C@@H]3OC(C)(C)[C@@H](OC(=O)C(C)C)[C@H](O)[C@@H]3O)/C(C)=C/C(C)=C/C[C@@H]([C@@H](C)O)OC2=O)O[C@@H]1C [FIDAXOMICIN] | 4 µg/mL (≈ 3.78 µM) | 1 µg/mL (≈ 0.945 µM) | 16 µg/mL (≈ 15.1 µM) | 4 µg/mL (≈ 3.78 µM) | 2 µg/mL (≈ 1.89 µM) |
